According to ChEMBL document CHEMBL1143761, “Synthesis and bioactivities of 6,7,8-trimethoxy-N-aryl-4-aminoquinazoline derivatives” (Bioorg Med Chem, 2007):
The source made the active and inactive calls. The calls are words filed in the database; no cut-off is given here.

Legend:
Bcap37 = experiment: Growth inhibition of human Bcap37 cells after 72 hrs by MTT assay; type: functional, cell-based
Summary of the method: (§1)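 Cell lines were grown in RPMI 1640 with 10% fetal bovine serum and plated at 2 × 10³ cells/well. Compounds were taken up in DMSO, diluted in medium, and applied over a 1–100 range for 72 h, with 0.1% DMSO as control. MTT formazan was read at 595 nm. IC50 came from the dose–response curve, from three separate experiments each run in triplicate.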

PC-3 = experiment: Growth inhibition of human PC3 cells after 72 hrs by MTT assay; type: functional, cell-based; summary of the method: as §1
A-431 = experiment: Growth inhibition of human A431 cells after 72 hrs by MTT assay; type: functional, cell-based; summary of the method: as §1
BGC-823 = experiment: Growth inhibition of human BGC823 cells after 72 hrs by MTT assay; type: functional, cell-based; summary of the method: as §1
[1] = target: Mitogen-activated protein kinase 3 (Homo sapiens) (UniProt P27361); experiment: Inhibition of EGF-induced ERK1 phosphorylation in PC3 cells at 20 uM after 60 mins; type: cell-based; conditions: PC-3
Chain of Mitogen-activated protein kinase 3 (Homo sapiens) (P27361 whole entry): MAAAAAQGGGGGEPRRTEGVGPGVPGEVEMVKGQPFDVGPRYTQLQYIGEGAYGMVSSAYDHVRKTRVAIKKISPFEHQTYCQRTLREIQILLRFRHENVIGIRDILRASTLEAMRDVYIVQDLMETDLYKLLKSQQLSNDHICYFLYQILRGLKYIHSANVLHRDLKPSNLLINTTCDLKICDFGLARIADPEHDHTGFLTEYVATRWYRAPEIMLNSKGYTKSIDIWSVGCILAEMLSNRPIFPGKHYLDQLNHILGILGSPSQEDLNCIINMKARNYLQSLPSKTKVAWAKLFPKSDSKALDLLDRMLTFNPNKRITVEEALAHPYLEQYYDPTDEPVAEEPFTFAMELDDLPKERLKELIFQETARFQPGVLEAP
Summary of the method: (§2)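 PC3 cells were grown in RPMI 1640 with 10% FBS at 37 °C for 36–48 h, then serum-starved for 24 h. They were pretreated with compound at 20 for 60 min, then stimulated with EGF for 10 min and quenched on ice. Lysates were immunoblotted with anti-phospho-ERK1/2 monoclonal antibody overnight at 4 °C, then secondary antibody for 2–3 h at 25 °C, with ECL detection.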

[2] = target: Mitogen-activated protein kinase 1 (Homo sapiens) (UniProt P28482); experiment: Inhibition of EGF-induced ERK2 phosphorylation in PC3 cells at 20 uM after 60 mins; type: cell-based; conditions: PC-3; summary of the method: as §2
Chain of Mitogen-activated protein kinase 1 (Homo sapiens) (P28482 whole entry): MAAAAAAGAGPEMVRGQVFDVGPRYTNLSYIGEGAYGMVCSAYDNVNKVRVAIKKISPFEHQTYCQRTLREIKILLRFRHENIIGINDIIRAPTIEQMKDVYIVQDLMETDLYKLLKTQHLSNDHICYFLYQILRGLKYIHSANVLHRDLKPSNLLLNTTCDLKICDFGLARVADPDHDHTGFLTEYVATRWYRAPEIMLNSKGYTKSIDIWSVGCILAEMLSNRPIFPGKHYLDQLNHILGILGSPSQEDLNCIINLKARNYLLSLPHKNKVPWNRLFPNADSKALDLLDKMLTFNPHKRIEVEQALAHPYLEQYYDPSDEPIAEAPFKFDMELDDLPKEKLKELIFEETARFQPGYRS

Row | Structure (SMILES) | IC50 (Bcap37; Homo sapiens, Bcap37, 72 h) | IC50 (PC-3; Homo sapiens, PC-3, 72 h) | IC50 (A-431; Homo sapiens, A-431, 72 h) | IC50 (BGC-823; Homo sapiens, BGC-823, 72 h) | IC50 (Bcap37; bcap37) | IC50 (PC-3; pc-3) | IC50 (A-431; a-431) | IC50 (BGC-823; bgc-823) | Activity [1] | Activity [2]
1 | COc1cc2c(Nc3ccccc3[N+](=O)[O-])ncnc2c(OC)c1OC | 29.9 µM | 31.2 µM | 31 µM | 21 µM |  |  |  |  |  | 
2 | COc1cc2c(Nc3ccc(Cl)cc3)ncnc2c(OC)c1OC | 52.2 µM | 31 µM | 19 µM | 34.4 µM |  |  |  |  |  | 
3 | COc1cc(Nc2ncnc3c(OC)c(OC)c(OC)cc23)cc(OC)c1OC | 76.5 µM | 30 µM | 65.4 µM | 23.1 µM |  |  |  |  |  | 
4 | COc1cc2c(Nc3ccccc3F)ncnc2c(OC)c1OC | 63.2 µM | 18.8 µM | 72.1 µM | 36.7 µM |  |  |  |  |  | 
5 | COc1cc2c(Nc3cccc(Br)c3)ncnc2c(OC)c1OC [listing 1 of 2 here] |  |  |  |  | 21 µM | 12.6 µM | 11 µM | 12.1 µM |  | 
6 | COc1cc2c(Nc3ccc(Br)cc3)ncnc2c(OC)c1OC | 31.2 µM | 23.4 µM | 42.1 µM | 23.8 µM |  |  |  |  |  | 
7 | COc1cc2c(Nc3cccc([N+](=O)[O-])c3)ncnc2c(OC)c1OC | 31.1 µM | 24.4 µM | 37.7 µM | 39 µM |  |  |  |  |  | 
8 | COc1cc2c(Nc3ccc(Br)cc3Cl)ncnc2c(OC)c1OC | 89 µM | 21 µM | 51.5 µM | 31 µM |  |  |  |  |  | 
9 | COc1cc2c(N[C@H](C)c3ccccc3)ncnc2c(OC)c1OC | 23.2 µM | 18.8 µM | 21 µM | 12 µM |  |  |  |  |  | 
10 | COc1cc2c(Nc3cccc(Br)c3)ncnc2c(OC)c1OC [listing 2 of 2 here] | 12.3 µM | 8.9 µM | 7.6 µM |  |  |  |  | 5.8 µM |  | 
11 | COc1cc2c(Nc3ccc([N+](=O)[O-])cc3)ncnc2c(OC)c1OC | 28.9 µM | 25.5 µM | 45.2 µM | 32.2 µM |  |  |  |  |  | 
12 | COc1cc2c(cc1Nc1ncnc3c(OC)c(OC)c(OC)cc13)oc1ccccc12 | 8.1 µM | 9.8 µM | 9 µM | 9.9 µM |  |  |  |  |  | 
13 | COc1cc2c(N[C@@H](C)c3ccccc3)ncnc2c(OC)c1OC | 12.9 µM | 10 µM | 12 µM | 11.9 µM |  |  |  |  |  | 
14 | COc1cc2c(Nc3ccc(F)cc3)ncnc2c(OC)c1OC | 28.7 µM | 24.5 µM | 29 µM | 39.6 µM |  |  |  |  |  | 
15 | COc1cc2c(Nc3cccc(F)c3)ncnc2c(OC)c1OC [listing 1 of 2 here] |  |  |  |  | 22.1 µM | 25.3 µM |  | 28.9 µM |  | 
16 | COc1cc2c(Nc3cccc(Cl)c3)ncnc2c(OC)c1OC | 21 µM | 19 µM | 32.1 µM | 19 µM |  |  |  |  |  | 
17 | COc1cc2ncnc(Nc3cccc(Br)c3)c2cc1OC | 13.7 µM | 8.9 µM |  | 16.8 µM |  |  |  |  | Active | Active
18 | COc1cc2c(=NCc3ccccc3)[nH]cnc2c(OC)c1OC | 65.4 µM | 36.7 µM | 21.2 µM | 37.7 µM |  |  |  |  |  | 
19 | COc1cc2c(Nc3cccc(F)c3)ncnc2c(OC)c1OC [listing 2 of 2 here] | 21 µM | 35.6 µM | 29.7 µM | 29.9 µM |  |  |  |  |  | 
20 | COc1cc2c(Nc3ccc(O)cc3)ncnc2c(OC)c1OC | 45.5 µM | 20.1 µM | 22.2 µM | 35.4 µM |  |  |  |  |  | 
